{
  "source": "ChEMBL document CHEMBL1122676",
  "about": "“2,3-Dimethyl-1,4-naphthoquinone derivatives as bioreductive alkylating agents with cross-linking potential” (1984)",
  "assay_type_in_all_cases": "functional",
  "key": {"Mus musculus [1]": {"test_system": "Mus musculus", "test": "Compound was evaluated for anticancer activity against Sarcoma180 tumor bearing mice by measuring T/C X 100 (dose 2.5 mg/kg daily)", "method_in_brief": "(§1)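 CDF1 mice given ~10^6 Sarcoma 180 ascites cells ip (from 7-day donor ascites, saline-diluted); compound as fine suspension in a few drops 20% aqueous Tween 80 made up in isotonic saline, 0.5 mL ip once daily for 6 days from 24 h post-implant. Survival time of treated vs vehicle-injected controls expressed as T/C × 100; 5–15 mice per value.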"}, "Mus musculus [2]": {"test_system": "Mus musculus", "test": "Compound was evaluated for anticancer activity against Sarcoma180 tumor bearing mice by measuring T/C X 100 (dose 5 mg/kg daily)", "method_in_brief": "as §1"}, "Mus musculus [3]": {"test_system": "Mus musculus", "test": "Compound was evaluated for anticancer activity against Sarcoma180 tumor bearing mice by measuring average weight (dose 2.5 mg/kg daily)", "method_in_brief": "(§2)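 Sarcoma 180 ascites-bearing CDF1 mice (~10^6 cells ip) dosed ip daily for 6 consecutive days starting 24 h after implantation, drug suspended with 20% aqueous Tween 80 in isotonic saline. Mice weighed during the experiment; percent body weight change from onset to end of therapy recorded as the toxicity index, average per group; 5–15 mice per value.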"}, "Mus musculus [4]": {"test_system": "Mus musculus", "test": "Compound was evaluated for anticancer activity against Sarcoma180 tumor bearing mice by measuring average weight (dose 5 mg/kg daily)", "method_in_brief": "as §2"}, "Mus musculus [5]": {"test_system": "Mus musculus", "test": "Compound was evaluated for anticancer activity against Sarcoma180 tumor bearing mice by measuring average weight (dose 10 mg/kg daily)", "method_in_brief": "as §2"}, "Mus musculus [6]": {"test_system": "Mus musculus", "test": "Compound was evaluated for anticancer activity against Sarcoma180 tumor bearing mice by measuring T/C X 100 (dose 10 mg/kg daily)", "method_in_brief": "as §1"}, "Mus musculus [7]": {"test_system": "Mus musculus", "test": "Compound was evaluated for anticancer activity against Sarcoma180 tumor bearing mice by measuring average weight (dose 15 mg/kg daily)", "method_in_brief": "as §2"}, "Mus musculus [8]": {"test_system": "Mus musculus", "test": "Compound was evaluated for anticancer activity against Sarcoma180 tumor bearing mice by measuring T/C X 100 (dose 3.25 mg/kg daily)", "method_in_brief": "as §1"}, "Mus musculus [9]": {"test_system": "Mus musculus", "test": "Compound was evaluated for anticancer activity against Sarcoma180 tumor bearing mice by measuring average weight (dose 7.5 mg/kg daily)", "method_in_brief": "as §2"}, "Mus musculus [10]": {"test_system": "Mus musculus", "test": "Compound was evaluated for anticancer activity against Sarcoma180 tumor bearing mice by measuring average weight (dose 3.25 mg/kg daily)", "method_in_brief": "as §2"}, "Mus musculus [11]": {"test_system": "Mus musculus", "test": "Compound was evaluated for anticancer activity against Sarcoma180 tumor bearing mice by measuring T/C X 100 (dose 7.5 mg/kg daily)", "method_in_brief": "as §1"}, "Mus musculus [12]": {"test_system": "Mus musculus", "test": "Compound was evaluated for anticancer activity against Sarcoma180 tumor bearing mice by measuring T/C X 100 (dose 15 mg/kg daily)", "method_in_brief": "as §1"}},
  "data": [
    {"smiles": "Cc1ccc(S(=O)(=O)OCC2=C(COS(=O)(=O)c3ccc(C)cc3)C(=O)c3ccccc3C2=O)cc1", "values": [
      {"measurement": "T/C", "setting": "Mus musculus [1]", "result": 130},
      {"measurement": "T/C", "setting": "Mus musculus [2]", "result": 138},
      {"measurement": "Average weight", "setting": "Mus musculus [3]", "result": 22.3, "unit": "%"},
      {"measurement": "Average weight", "setting": "Mus musculus [4]", "result": 21, "unit": "%"},
      {"measurement": "Average weight", "setting": "Mus musculus [5]", "result": 13.8, "unit": "%"},
      {"measurement": "T/C", "setting": "Mus musculus [6]", "result": 126}
    ]},
    {"smiles": "O=C1C(CBr)=C(CBr)C(=O)c2ccccc21", "values": [
      {"measurement": "Average weight", "setting": "Mus musculus [7]", "result": -14.1, "unit": "%"},
      {"measurement": "T/C", "setting": "Mus musculus [8]", "result": 165},
      {"measurement": "Average weight", "setting": "Mus musculus [9]", "result": -14.3, "unit": "%"},
      {"measurement": "Average weight", "setting": "Mus musculus [10]", "result": -8.8, "unit": "%"},
      {"measurement": "T/C", "setting": "Mus musculus [11]", "result": 130},
      {"measurement": "T/C", "setting": "Mus musculus [12]", "result": 140}
    ]},
    {"smiles": "CNC(=O)OCC1=C(COC(=O)NC)C(=O)c2ccccc2C1=O", "values": [
      {"measurement": "T/C", "setting": "Mus musculus [1]", "result": 266},
      {"measurement": "T/C", "setting": "Mus musculus [2]", "result": 177},
      {"measurement": "Average weight", "setting": "Mus musculus [3]", "result": 3.8, "unit": "%"},
      {"measurement": "Average weight", "setting": "Mus musculus [4]", "result": -7.6, "unit": "%"},
      {"measurement": "Average weight", "setting": "Mus musculus [5]", "result": -10, "unit": "%"},
      {"measurement": "T/C", "setting": "Mus musculus [6]", "result": 200}
    ]},
    {"smiles": "CC1=C(C)C(=O)c2ccccc2C1=O", "values": [
      {"measurement": "Average weight", "setting": "Mus musculus [7]", "result": 0.5, "unit": "%"},
      {"measurement": "T/C", "setting": "Mus musculus [8]", "result": 104},
      {"measurement": "Average weight", "setting": "Mus musculus [9]", "result": 1.3, "unit": "%"},
      {"measurement": "Average weight", "setting": "Mus musculus [10]", "result": 1.4, "unit": "%"},
      {"measurement": "T/C", "setting": "Mus musculus [11]", "result": 78},
      {"measurement": "T/C", "setting": "Mus musculus [12]", "result": 103}
    ]},
    {"smiles": "O=C1C(CCl)=C(CCl)C(=O)c2ccccc21", "values": [
      {"measurement": "Average weight", "setting": "Mus musculus [7]", "result": -15.6, "unit": "%"},
      {"measurement": "T/C", "setting": "Mus musculus [8]", "result": 100},
      {"measurement": "Average weight", "setting": "Mus musculus [9]", "result": -10.3, "unit": "%"},
      {"measurement": "Average weight", "setting": "Mus musculus [10]", "result": -15.1, "unit": "%"},
      {"measurement": "T/C", "setting": "Mus musculus [11]", "result": 158},
      {"measurement": "T/C", "setting": "Mus musculus [12]", "result": 122}
    ]},
    {"smiles": "CS(=O)(=O)OCC1=C(COS(C)(=O)=O)C(=O)c2ccccc2C1=O", "values": [
      {"measurement": "T/C", "setting": "Mus musculus [1]", "result": 114},
      {"measurement": "T/C", "setting": "Mus musculus [2]", "result": 204},
      {"measurement": "Average weight", "setting": "Mus musculus [3]", "result": 18.4, "unit": "%"},
      {"measurement": "Average weight", "setting": "Mus musculus [4]", "result": 5.9, "unit": "%"},
      {"measurement": "Average weight", "setting": "Mus musculus [5]", "result": -2, "unit": "%"},
      {"measurement": "T/C", "setting": "Mus musculus [6]", "result": 232}
    ]},
    {"smiles": "O=C(NCCCl)OCC1=C(COC(=O)NCCCl)C(=O)c2ccccc2C1=O", "values": [
      {"measurement": "T/C", "setting": "Mus musculus [1]", "result": 230},
      {"measurement": "T/C", "setting": "Mus musculus [2]", "result": 209},
      {"measurement": "Average weight", "setting": "Mus musculus [3]", "result": 0, "unit": "%"},
      {"measurement": "Average weight", "setting": "Mus musculus [4]", "result": -4.3, "unit": "%"},
      {"measurement": "Average weight", "setting": "Mus musculus [5]", "result": -7.8, "unit": "%"},
      {"measurement": "T/C", "setting": "Mus musculus [6]", "result": 189}
    ]},
    {"smiles": "O=C1C(CO)=C(CO)C(=O)c2ccccc21", "values": [
      {"measurement": "Average weight", "setting": "Mus musculus [7]", "result": -9.9, "unit": "%"},
      {"measurement": "T/C", "setting": "Mus musculus [8]", "result": 55},
      {"measurement": "Average weight", "setting": "Mus musculus [9]", "result": -14.3, "unit": "%"},
      {"measurement": "Average weight", "setting": "Mus musculus [10]", "result": 10.8, "unit": "%"},
      {"measurement": "T/C", "setting": "Mus musculus [11]", "result": 51},
      {"measurement": "T/C", "setting": "Mus musculus [12]", "result": 37}
    ]}
  ]
}
